Experimental data published in ChEMBL document CHEMBL1133734, “Synthesis and evaluation of nitroheterocyclic phosphoramidates as hypoxia-selective alkylating agents” (2000).

How the values were obtained:
[1] = test system: HT-29; experiment: Tested in vitro for cytotoxicity against HT-29 human colon carcinoma cells under aerobic condition; type: functional
Summary of the method: (§1)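 HT-29 colon cells were grown in α-MEM with 10% FBS and given a 4-h drug exposure under aerobic or hypoxic conditions in a clonogenic assay run in duplicate. The top dose was chosen to give >99% kill. LC99 (1% colony survival versus untreated controls) was taken by linear regression of log surviving fraction vs drug concentration.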

[2] = test system: B16; experiment: Tested in vitro for cytotoxicity against B16 murine melanoma cells; type: functional, Mus musculus
Summary of the method: (§2)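 Clonogenic assay. Cells were suspended in unsupplemented medium at 2-30 000 cells/mL and exposed 2 h at 37 °C, 5% CO2 to 1-400 µM drug (final), with the top dose chosen to give >99% kill. Drug stocks were made in medium or ethanol. After washing, cells were plated at 2-3 dilutions. Colonies of ≥50 cells were stained with crystal violet at 8 days (B16) or 14 days (MCF-7). LC99 was taken by linear regression of log surviving fraction vs concentration.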

[3] = test system: HT-29; experiment: Tested in vitro for cytotoxicity against HT-29 human colon carcinoma cells under hypoxic condition; type: functional; summary of the method: as §1
[4] = test system: MCF7; experiment: Tested in vitro for cytotoxicity against MCF-7/WT wild-type human breast cancer cells; type: functional; summary of the method: as §2
[5] = test system: MCF7-CP; experiment: Tested in vitro for cytotoxicity against MCF-7/CP 4-hydroperoxycyclophosphamide-resistant human breast cancer cells; type: functional; summary of the method: as §2
[6] = Ratio of lethal conc. under aerobic to hypoxic condition in HT-29 cells; type: functional
Summary of the method: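 HT-29 hypoxic selectivity. Aerobic and hypoxic LC99 values (concentration cutting clonogenic survival by 2 log units) come from the log-linear portion of each survival curve after 4-h drug treatment, assayed in duplicate. The ratio is aerobic LC99 over hypoxic LC99.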

SMILES | LC99 [1] | LC99 [2] | LC99 [3] | LC99 [4] | LC99 [5] | Ratio [6]
NC(=O)c1cc(COP(N)(=O)N(CCBr)CCBr)sc1[N+](=O)[O-] (stereo not drawn) | 0.73 µM | 1.4 µM | 0.33 µM | 1.6 µM | 1.5 µM | 2.2
N#Cc1cc(COP(N)(=O)N(CCBr)CCBr)sc1[N+](=O)[O-] (stereo not drawn) | 0.62 µM | 0.45 µM | 0.22 µM | 0.11 µM | 0.24 µM | 2.8
O=[N+]([O-])c1ccc(COP(=O)(N(CCCl)CCCl)N(CCCl)CCCl)s1 | 10.8 µM | 5.1 µM | 6.2 µM | 7.9 µM | 6.5 µM | 1.7
Cn1c(COP(=O)(N(CCBr)CCBr)N(CCBr)CCBr)ccc1[N+](=O)[O-] |  | 14 µM |  | 57 µM | 51 µM | 
Cn1c(COP(=O)(N(CCCl)CCCl)N(CCCl)CCCl)ccc1[N+](=O)[O-] |  | 70 µM |  | 205 µM | 245 µM | 
O=P(OCc1cccs1)(N(CCCl)CCCl)N(CCCl)CCCl |  | 120 µM |  | 211 µM | 205 µM | 
O=P(OCc1ccco1)(N(CCCl)CCCl)N(CCCl)CCCl |  | 53 µM |  | 300 µM | 230 µM | 
CN(C)c1cc(COP(N)(=O)N(CCBr)CCBr)sc1[N+](=O)[O-] (stereo not drawn) | 180 µM | 52 µM | 8.9 µM | 88 µM | 110 µM | 20
O=[N+]([O-])c1ccc(COP(=O)(N(CCBr)CCBr)N(CCBr)CCBr)o1 |  | 1.7 µM |  | 1.9 µM | 2.3 µM | 
Cn1c([N+](=O)[O-])cnc1COP(=O)(N(CCCl)CCCl)N(CCCl)CCCl | >600 µM | 150 µM | 28 µM | >600 µM | >600 µM | >20
O=[N+]([O-])c1ccc(COP(=O)(N(CCBr)CCBr)N(CCBr)CCBr)s1 |  | 1.1 µM |  | 2.4 µM | 1.9 µM | 
NP(=O)(OCc1cc(Br)c([N+](=O)[O-])s1)N(CCBr)CCBr (stereo not drawn) | 0.91 µM | 0.44 µM | 0.25 µM | 0.62 µM | 1.3 µM | 3.6
O=[N+]([O-])c1ccc(COP(=O)(N(CCCl)CCCl)N(CCCl)CCCl)o1 | 12 µM | 9.3 µM | 3.4 µM | 20 µM | 22 µM | 3.5
O=P1(N(CCCl)CCCl)NC(OO)CCO1 (stereo not drawn) [PERFOSFAMIDE] |  | 11 µM |  | 14 µM | 145 µM | 
